Data set [1] is described as follows: Lipophilicity. It counts as physicochemical.
The target of data set [2] is Sodium-dependent serotonin transporter (Rattus norvegicus, UniProt P31652). In words: Binding affinity at serotonin transporter from rat cerebral cortex by [3H]-paroxetine displacement. The data set is classed as tissue-based. The method in brief: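 Rat cerebral cortex membranes (100–200 μg protein) were incubated 120 min at 25 °C in 50 mM Tris–HCl pH 7.4 with 2 mM MgCl2 and 0.05 nM radioligand. Nonspecific binding was defined with 5 μM imipramine.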
Sodium-dependent serotonin transporter, sequence (P31652 whole entry): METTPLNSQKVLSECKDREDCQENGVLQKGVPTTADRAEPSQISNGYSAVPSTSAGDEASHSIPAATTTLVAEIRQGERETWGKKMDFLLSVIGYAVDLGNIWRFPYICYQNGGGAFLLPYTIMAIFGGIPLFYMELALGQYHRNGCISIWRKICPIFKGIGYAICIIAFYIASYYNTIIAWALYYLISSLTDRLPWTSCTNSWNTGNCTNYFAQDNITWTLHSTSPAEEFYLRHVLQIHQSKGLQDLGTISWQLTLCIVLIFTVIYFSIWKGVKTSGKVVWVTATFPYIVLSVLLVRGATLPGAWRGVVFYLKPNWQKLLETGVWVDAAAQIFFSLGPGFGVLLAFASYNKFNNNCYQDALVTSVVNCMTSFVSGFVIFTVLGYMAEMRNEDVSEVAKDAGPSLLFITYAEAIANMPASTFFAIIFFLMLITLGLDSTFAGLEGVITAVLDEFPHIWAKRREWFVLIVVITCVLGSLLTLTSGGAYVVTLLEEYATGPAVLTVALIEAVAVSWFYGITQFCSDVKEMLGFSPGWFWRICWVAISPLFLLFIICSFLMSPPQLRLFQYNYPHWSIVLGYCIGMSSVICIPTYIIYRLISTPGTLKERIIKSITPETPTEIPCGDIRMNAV

In data set [3] the target is T1, Substance-P receptor (Homo sapiens, UniProt P25103). Kind of data set: Binding affinity at human Tachykinin receptor 1 expressed in CHO cells by [3H]-substance P displacement. The data set is classed as cell-based. The method in brief: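 Membranes (10–20 μg protein) from CHO cells expressing human NK1 receptor were incubated 60 min at 25 °C in 50 mM Tris–HCl pH 7.4 with 2 mM MgCl2, 100 μg/mL bacitracin and 0.25 nM [3H]substance P.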
T1 sequence (P25103 whole entry): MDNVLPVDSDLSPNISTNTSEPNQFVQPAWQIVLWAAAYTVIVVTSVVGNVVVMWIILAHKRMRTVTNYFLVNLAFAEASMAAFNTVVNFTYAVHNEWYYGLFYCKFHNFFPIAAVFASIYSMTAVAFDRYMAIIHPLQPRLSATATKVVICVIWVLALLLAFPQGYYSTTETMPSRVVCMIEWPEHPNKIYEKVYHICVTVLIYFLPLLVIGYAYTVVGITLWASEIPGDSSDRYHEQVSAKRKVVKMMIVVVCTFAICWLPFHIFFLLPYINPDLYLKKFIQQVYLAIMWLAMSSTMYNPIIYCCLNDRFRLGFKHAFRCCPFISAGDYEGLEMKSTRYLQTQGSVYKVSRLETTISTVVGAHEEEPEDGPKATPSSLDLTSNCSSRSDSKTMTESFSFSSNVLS

The target of data set [4] is T1, Substance-P receptor. Kind of data set: Binding affinity towards human Tachykinin receptor 1 expressed in CHO cells using [3H]-substance P; Less than 50% inhibition at 10e-5 M. The data set is classed as cell-based.

As a reminder, the IC50 is the concentration that inhibits the measured activity by half. Low values mean greater potency in that assay, high ones weaker potency in that assay. As to `O=C(CCc1cc(C(F)(F)F)cc(C(F)(F)F)c1)N(Cc1ccccc1Cl)C1CCNCC1`, in data set [1], the “Log K' IAM” value amounted to 3.2. The IC50 in data set [2] is 200 nM; on Substance-P receptor [3] it was 100 nM.

As for `O=C(COc1cc(C(F)(F)F)cc(C(F)(F)F)c1)N(c1ccc(Cl)c(Cl)c1)C1CCNCC1`, the “Log K' IAM” value in data set [1] is 3.4. Also, the IC50 is 158 nM in data set [2] and 31.6 nM on Substance-P receptor [3].

As for `O=C(COc1cc(C(F)(F)F)cc(C(F)(F)F)c1)N(Cc1ccccc1Cl)C1CCNCC1`, the “Log K' IAM” value in data set [1] came to 3.2. The values for the IC50 (in data set [2]; at Substance-P receptor [3]) were 158 nM and 126 nM, respectively.

One may read the inhibition as the change of the read-out against control, counted positive when it falls. A lower inhibition goes with little suppression. The compound `O=C(COc1cc(F)cc(C(F)(F)F)c1)N(Cc1cccc(Cl)c1)C1CCNCC1` came in with an inhibition at Substance-P receptor [4] of less than 5%. In addition, in data set [1], the “Log K' IAM” value came to 2.9. In addition, the IC50 in data set [2] is 100 nM.

On to `Cc1cccc(CN(C(=O)COc2cc(C(F)(F)F)cc(C(F)(F)F)c2)C2CCNCC2)c1`, for which the “Log K' IAM” value in data set [1] was found to be 3.3. Further, the IC50 in data set [2] was 251 nM; on Substance-P receptor [3] it was 79.4 nM.

With `O=C(COc1cc(C(F)(F)F)cc(C(F)(F)F)c1)N(c1ccc(F)cc1)C1CCNCC1`, the “Log K' IAM” value in data set [1] came out at 2.5. The IC50 is 631 nM in data set [2] and 316 nM on Substance-P receptor [3].

Consider `O=C(COc1cc(F)cc(C(F)(F)F)c1)N(c1ccc(Cl)c(Cl)c1)C1CCNCC1`, for which the inhibition at Substance-P receptor [4] was less than 5%. The “Log K' IAM” value in data set [1] is given as 3. In data set [2], this compound had an IC50 of 39.8 nM.

For the compound `O=C(CCc1cc(C(F)(F)F)cc(C(F)(F)F)c1)N(c1ccc(F)cc1)C1CCNCC1`, the “Log K' IAM” value in data set [1] is on record as 2.9. In addition, the IC50 in data set [2] was 251 nM; on Substance-P receptor [3], 200 nM.

Consider `O=C(COc1cc(C(F)(F)F)cc(C(F)(F)F)c1)N(c1cccc(Cl)c1)C1CCNCC1`, for which the “Log K' IAM” value in data set [1] turned out to be 3. For the same compound, the IC50 in data set [2] is 158 nM; at Substance-P receptor [3] it was 200 nM.

With `O=C(COc1cc(Cl)cc(Cl)c1)N(Cc1cccc(Cl)c1)C1CCNCC1`, the “Log K' IAM” value in data set [1] came out at 3.1. In addition, the IC50 in data set [2] was 50.1 nM; at Substance-P receptor [3] it was 126 nM.

Regarding `O=C(COc1cc(C(F)(F)F)cc(C(F)(F)F)c1)N(c1cc(Cl)cc(Cl)c1)C1CCNCC1`, the inhibition at Substance-P receptor [4] was less than 5%. Moreover, in data set [1], the “Log K' IAM” value came out at 3.4. The IC50 in data set [2] is 158 nM.

On to `O=C(COc1cc(C(F)(F)F)cc(C(F)(F)F)c1)N(Cc1cccc(Cl)c1)C1CCNCC1`, for which the “Log K' IAM” value in data set [1] is reported as 3.4. For the same compound, the IC50 in data set [2] was 158 nM; at Substance-P receptor [3], 25.1 nM.

Take `Cc1cccc(CN(C(=O)CCc2cc(C(F)(F)F)cc(C(F)(F)F)c2)C2CCNCC2)c1`: the “Log K' IAM” value in data set [1] turned out to be 3.2. Besides, the IC50 in data set [2] is 200 nM; on Substance-P receptor [3], 25.1 nM.

Consider `Fc1ccc(N(CCCc2cc(C(F)(F)F)cc(C(F)(F)F)c2)C2CCNCC2)cc1`, for which the “Log K' IAM” value in data set [1] stood at 3.9. Besides, the values for the 50% inhibitory concentration (IC50) (in data set [2]; at Substance-P receptor [3]) were 39.8 nM and 50.1 nM, respectively.

On to `O=C(CCc1cc(C(F)(F)F)cc(C(F)(F)F)c1)N(Cc1ccc(F)cc1)C1CCNCC1`, for which the “Log K' IAM” value in data set [1] came to 2.9. Moreover, the IC50 in data set [2] was 316 nM; on Substance-P receptor [3], 31.6 nM.

In turn, `O=C(COc1cc(F)cc(F)c1)N(Cc1cccc(Cl)c1)C1CCNCC1` displayed an inhibition on Substance-P receptor [4] of less than 5%. The “Log K' IAM” value in data set [1] is listed as 2.4. Further, in data set [2], the IC50 is 20 nM.

Consider `Fc1ccc(CN(CCCc2cc(C(F)(F)F)cc(C(F)(F)F)c2)C2CCNCC2)cc1`, for which the “Log K' IAM” value in data set [1] is given as 3.8. Moreover, the values for the IC50 (in data set [2]; at Substance-P receptor [3]) were 25.1 nM and 126 nM, respectively.

On to `Cc1cc(C)cc(OCC(=O)N(Cc2cccc(Cl)c2)C2CCNCC2)c1`, for which the “Log K' IAM” value in data set [1] is recorded as 2.6. Besides, the IC50 in data set [2] was 25.1 nM; on Substance-P receptor [3] it was 100 nM.

Values taken from ChEMBL document CHEMBL1135382, “First dual NK(1) antagonists-serotonin reuptake inhibitors: synthesis and SAR of a new class of potential antidepressants” (Bioorg Med Chem Lett, 2002).
